ChEMBL document CHEMBL1134460, “Terminally alkylated polyamine analogues as chemotherapeutic agents” (J Med Chem, 2001)

Experiments:
MDA-MB-231 = assay: Growth inhibition of MDA-MB-231 breast cancer cell line; format: functional, cell-based; conditions: Homo sapiens
[1] = target: T1, Diamine acetyltransferase 1 (Homo sapiens, UniProt P21673); assay: Inhibitory activity of compound against SSAT extracted from superinduced H157 cells; format: cell-free
In short: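 SSAT came from crude extracts of superinduced H157 cells and was assayed at saturating spermidine.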

T47D = assay: Growth inhibition of T47D breast cancer cell line; format: functional, cell-based; conditions: Homo sapiens
Hs-578T = assay: Growth inhibition of Hs 578.T breast cancer cell line; format: functional, cell-based; conditions: Homo sapiens
NCI-H157 [2] = assay: Activity against H157 non-SCLC cells in culture; format: functional, cell-based; conditions: Homo sapiens
MCF7 = assay: Growth inhibition of MCF-7 breast cancer cell line; format: functional, cell-based; conditions: Homo sapiens
NCI-H157 [3] = assay: In vitro activity against H157 non-small-cell lung tumor line (non-SCLC) cultures.; format: functional, cell-based; conditions: Homo sapiens
[4] = target: T2, Ornithine decarboxylase (Homo sapiens) (UniProt P11926); assay: Inhibition of ornithine decarboxylase (ODC); design: concentration or dose not given beside the values; conditions: concentration not given here
T2 sequence (whole entry): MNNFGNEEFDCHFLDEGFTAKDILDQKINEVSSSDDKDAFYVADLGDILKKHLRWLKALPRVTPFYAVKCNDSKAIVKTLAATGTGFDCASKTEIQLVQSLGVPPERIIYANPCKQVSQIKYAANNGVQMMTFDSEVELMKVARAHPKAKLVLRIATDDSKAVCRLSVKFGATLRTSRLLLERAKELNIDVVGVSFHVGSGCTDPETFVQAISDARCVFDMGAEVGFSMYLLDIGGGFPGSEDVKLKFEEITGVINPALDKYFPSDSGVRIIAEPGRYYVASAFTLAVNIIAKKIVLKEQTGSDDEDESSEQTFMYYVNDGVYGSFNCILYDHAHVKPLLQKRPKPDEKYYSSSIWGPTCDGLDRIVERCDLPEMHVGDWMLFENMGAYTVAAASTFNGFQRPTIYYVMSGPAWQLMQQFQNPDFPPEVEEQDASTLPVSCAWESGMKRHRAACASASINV

[5] = Growth inhibition of […] breast cancer cell line; format: functional, cell-based; conditions: Homo sapiens, MDA-MB-468
NCH82 [6] = assay: In vitro activity against H82 small-cell lung tumor line (SCLC) cultures.; format: functional, cell-based; conditions: Homo sapiens
ZR-75-1 = assay: Growth inhibition of ZR-75-1 breast cancer cell line; format: functional, cell-based; conditions: Homo sapiens
NCI-H157 [7] = assay: Effect of exposure of H157 non-SCLC (<10 uM) for 96-h, and accumulation of compound was determined; format: functional, Homo sapiens
NCI-H157 [8] = assay: Effect of exposure of H157 non-SCLC to compound (<10 uM) for 96-h, on natural polyamines and accumulation of the compound; Decrease; format: functional, cell-based; conditions: Homo sapiens
In short: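 H157 non-SCLC cells were treated with 10 μM analogue. Cellular putrescine, spermidine and spermine, plus the intracellular analogue, were quantified and compared with untreated control cells.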

[9] = target: T1, Diamine acetyltransferase 1; assay: Effect of 10 uM on spermine/spermidine-N-acetyltransferase (SSAT) induction in non-SCLC cells; format: cell-based
In short: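 NCI H157 non-small-cell lung tumor cells were exposed to 10 μM analogue. SSAT activity was assayed and expressed as pmol product/mg protein/min, then as fold increase over untreated control cells.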

NCI-H157 [10] = assay: Effect of 10 uM of compound on NCI H157 cell lines was assessed from the amount of SSAT (values in parentheses are those in the absence of compound); format: functional, Homo sapiens
In short: (§1)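 Cells were exposed to 10 μM analogue, with untreated controls. SSAT was expressed as nmol product formed/mg protein in 24 h. The detection limit was 0.05 nmol/mg protein.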

NCH82 [11] = assay: Effect of 10 uM of compound on NCI H82 cell lines was assessed from the amount of SSAT (values in parentheses are those in the absence of compound); format: functional, Homo sapiens; in short: as §1
NCH82 [12] = assay: Effect of 10 uM of compound on NCI H82 cell lines was assessed from the amount of spermine (values in parentheses are those in the absence of compound); format: functional, Homo sapiens
NCH82 [13] = assay: Effect of 10 uM of compound on NCI H82 cell lines was assessed from the amount of spermidine (values in parentheses are those in the absence of compound); format: functional, Homo sapiens
[14] = target: S-adenosylmethionine decarboxylase (Homo sapiens) (UniProt P17707); assay: Inhibition of Inhibition of human form of S-adenosyl-methionine decarboxylase enzyme (AdoMet-DC); design: concentration or dose not given beside the values; conditions: concentration not given here

T1 sequence (P21673 whole entry): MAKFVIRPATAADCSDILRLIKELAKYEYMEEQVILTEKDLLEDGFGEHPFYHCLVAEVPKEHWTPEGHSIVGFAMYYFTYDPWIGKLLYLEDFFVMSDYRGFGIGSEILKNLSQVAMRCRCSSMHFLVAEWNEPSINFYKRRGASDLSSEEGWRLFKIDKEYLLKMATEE

| Structure (SMILES) | IC50 (MDA-MB-231) [nM] | IC50 [1] [nM] | IC50 (T47D) [nM] | IC50 (Hs-578T) [nM] | IC50 (NCI-H157 [2]) [nM] | IC50 (MCF7) [nM] | IC50 (NCI-H157 [3]) [nM] | inhibition [4] [%] | IC50 [5] [nM] | IC50 (NCH82 [6]) [nM] | IC50 (ZR-75-1) [nM] | Amount (NCI-H157 [7]) | Effect on polyamine pools (NCI-H157 [8]) | Induction [9] | Polyamine (NCI-H157 [10]) | Polyamine (NCH82 [11]) | Polyamine (NCH82 [12]) | Polyamine (NCH82 [13]) | inhibition [14] [%] |
| --- | --- | --- | --- | --- | --- | --- | --- | --- | --- | --- | --- | --- | --- | --- | --- | --- | --- | --- | --- |
| CCNCCCNCCCNCCCNCC1CC1 | 1300 | 100000 | 400 | 200 | 800 | 1100 | 700 | > 50 | 600 | 5200 | 1100 | >20 nM (mg of protein)-1 | Decrease | > 500 | – | – | – | – | – |
| CCNCCCNCCCCNCCCNCC [BIS(ETHYL)SPERMINE] | – | – | – | – | – | – | – | > 50 | – | – | – | >20 nM (mg of protein)-1 | Decrease | > 500 | 6511 nM (mg of protein)-1 | 60 nM (mg of protein)-1 | 10.06 nM (mg of protein)-1 | 3.07 nM (mg of protein)-1 | > 50 |
